Experimental data reported in article PMC7134392 (ChemMedChem, 2018).

Tests used:
RAW264.7 cells = experiment: Toxicity; format: cell-based; conditions: read-out: IC50 Toxicity (Tox.), Alamar blue cell viability
Summary of the method: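 RAW264.7 cells were grown in RPMI 1640 with 10% FCS, 50 μM 2-mercaptoethanol and penicillin/streptomycin. Cells were seeded at 50,000 per well in phenol-red-free medium ≥12 h beforehand. In the TNFα assay setting, cells were dosed with test compound from 50 μM to 0.023 μM (three-fold steps) or DMSO. Viability was read by Alamar blue. Means ± SD are from 3 independent experiments.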

[1] = molecular target: T1, full-length human estrogen receptor α (Homo sapiens, UniProt P03372); experiment: Competitive radiometric ligand binding assay, ERα; conditions: relative binding affinity, estradiol = 100; single determinations for RBA < 0.01
T1 sequence (P03372 1-595): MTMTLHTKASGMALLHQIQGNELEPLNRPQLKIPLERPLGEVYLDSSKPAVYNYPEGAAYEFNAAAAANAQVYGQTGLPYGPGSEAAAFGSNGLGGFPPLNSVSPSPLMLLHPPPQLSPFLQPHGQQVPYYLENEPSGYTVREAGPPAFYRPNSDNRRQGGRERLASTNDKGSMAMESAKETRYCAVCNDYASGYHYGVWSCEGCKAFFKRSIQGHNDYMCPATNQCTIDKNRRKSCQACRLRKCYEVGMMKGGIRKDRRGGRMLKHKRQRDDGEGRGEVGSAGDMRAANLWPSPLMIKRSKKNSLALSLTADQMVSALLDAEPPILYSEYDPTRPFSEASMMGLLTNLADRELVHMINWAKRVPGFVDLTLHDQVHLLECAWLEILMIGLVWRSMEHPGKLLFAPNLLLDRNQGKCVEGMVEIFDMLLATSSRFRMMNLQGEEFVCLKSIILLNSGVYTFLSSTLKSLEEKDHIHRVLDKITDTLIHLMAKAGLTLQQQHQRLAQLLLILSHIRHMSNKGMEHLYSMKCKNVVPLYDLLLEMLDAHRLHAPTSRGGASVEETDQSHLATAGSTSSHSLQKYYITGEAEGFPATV

[2] = molecular target: full-length human estrogen receptor β (Homo sapiens, UniProt Q92731); experiment: Competitive radiometric ligand binding assay, ERβ; conditions: relative binding affinity, estradiol = 100; single determinations for RBA < 0.01
full-length human estrogen receptor β, sequence (Q92731 whole entry): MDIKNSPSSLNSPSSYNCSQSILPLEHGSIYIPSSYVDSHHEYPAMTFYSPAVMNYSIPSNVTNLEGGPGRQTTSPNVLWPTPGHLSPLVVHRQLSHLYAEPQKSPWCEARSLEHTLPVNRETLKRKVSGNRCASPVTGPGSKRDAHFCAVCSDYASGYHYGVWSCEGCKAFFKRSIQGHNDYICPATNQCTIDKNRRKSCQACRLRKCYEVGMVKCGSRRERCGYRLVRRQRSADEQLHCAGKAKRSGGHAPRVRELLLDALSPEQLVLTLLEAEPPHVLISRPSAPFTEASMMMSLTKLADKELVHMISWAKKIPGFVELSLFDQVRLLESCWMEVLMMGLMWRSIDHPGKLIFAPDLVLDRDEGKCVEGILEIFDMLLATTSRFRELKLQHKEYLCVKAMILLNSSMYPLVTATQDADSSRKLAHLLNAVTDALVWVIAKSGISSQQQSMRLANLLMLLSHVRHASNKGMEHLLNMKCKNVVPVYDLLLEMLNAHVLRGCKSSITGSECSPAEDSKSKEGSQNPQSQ
Summary of the method: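 Full-length human ERβ incubated with radiolabelled estradiol tracer and competing test compound on ice for 18–24 h. Receptor-bound tracer was adsorbed onto hydroxyapatite, washed with buffer, and counted by scintillation. Affinity was expressed as RBA relative to estradiol = 100. Most values are the average of 2–3 determinations ± SD.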

Cc1c(-c2ccc(O)cc2)nn(-c2ccc(O)cc2)c1-c1ccc(OCCN2CCCCC2)cc1 [Compound 1, methyl-piperidino-pyrazole]
IC50 (RAW264.7 cells): 11.5 ± 2.4 µM | RBA ERα [1]: 12.0 ± 2.0 | RBA ERβ [2]: 0.05 ± 0.01
